Series [1] deals with MDA-MB-231. In words: Cytotoxicity against human MDA-MB-231 cells assessed as inhibition of cell growth measured after 24 hrs by MTT assay. Type of series: functional, cell-based. The conditions noted are these: MDA-MB-231, 24 h. Summed up:
(§1)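 MTT viability assay, 24 h exposure to a concentration series, 10^4 cells/well. Cancer lines were in DMEM (BT549, MDA-MB-231) or RPMI-1640 (HCT116, SW620) with 10% FBS. MCF10A and NCM460 were in DMEM with 20% FBS and 10 ng/ml EGF. MTT at 5 mg/mL for 4 h at 37 °C, formazan dissolved in DMSO, A490. IC50 from curve fit; mean ± SD, at least 6 experiments.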
A general note: Tetrazolium assays rely on reduction of a dye to a coloured formazan, in cell work by metabolically active cells.

The subject of series [2] is BT-549. In words: Cytotoxicity against human BT-549 cells assessed as inhibition of cell growth measured after 24 hrs by MTT assay. Type of series: functional, cell-based. The settings on record: BT-549, 24 h. Summed up: as §1
The next series relates to MCF-10A. Nature of the series: Cytotoxicity against human MCF-10A cells assessed as inhibition of cell growth measured after 24 hrs by MTT assay. Type of series: cell-based. The conditions noted are these: Homo sapiens, MCF-10A, 24 h. A digest of the protocol:
as §1

Series [3] deals with HCT-116. In words: Cytotoxicity against human HCT-116 cells assessed as inhibition of cell growth measured after 24 hrs by MTT assay. Type of series: functional, cell-based. The conditions noted are these: Homo sapiens, HCT-116, 24 h. A digest of the protocol:
as §1

Series [4] concerns SW-620. In words: Cytotoxicity against human SW-620 cells assessed as inhibition of cell growth measured after 24 hrs by MTT assay. Type of series: functional, cell-based. The settings on record: SW-620, 24 h. Summed up:
as §1

A further series has as its system NCM460. In words: Cytotoxicity against human NCM460 cells assessed as inhibition of cell growth measured after 24 hrs by MTT assay. Type of series: cell-based. The settings on record: Homo sapiens, NCM460, 24 h. Summed up:
as §1

In series [5] the test system is MDA-MB-231. Nature of the series: Induction of apoptosis in human MDA-MB-231 cells assessed as viable cells at 0.5 uM measured after 6 hrs by Annexin V-FITC/PI staining based flow cytometry method (reference value: 98.51%). Type of series: functional. The conditions noted are these: read-out: Activity. Summed up:
(§2)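 Cells seeded at 1×10^6 per well and treated with 0.5 µM for 6 h. Floating and adherent cells pooled, stained with Annexin V-FITC for 10 min and propidium iodide for 5 min, then analysed immediately by flow cytometry in FITC and PC5.5 channels. Mean ± SD, n = 3.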
A general note: Flow cytometry measures light scatter and fluorescence of single cells or particles in a stream.

The test system of series [6] is MDA-MB-231. Nature of the series: Induction of apoptosis in human MDA-MB-231 cells assessed as early apoptotic cells at 0.5 uM measured after 6 hrs by Annexin V-FITC/PI staining based flow cytometry method (reference value: 1.27%). Type of series: functional. Summed up: as §2
The test system of series [7] is MDA-MB-231. Nature of the series: Induction of apoptosis in human MDA-MB-231 cells assessed as late apoptotic cells at 0.5 uM measured after 6 hrs by Annexin V-FITC/PI staining based flowcytometry method (reference value: 0.11%). Type of series: functional. Summed up:
as §2

Series [8] relates to MDA-MB-231. In words: Induction of apoptosis in human MDA-MB-231 cells assessed as necrotic cells at 0.5 uM measured after 6 hrs by Annexin V-FITC/PI staining based flow cytometry method (reference value: 0.11%). Type of series: functional. A digest of the protocol: as §2
For series [9], the system named is BT-549. In words: Induction of apoptosis in human BT-549 cells assessed as viable cells at 0.5 uM measured after 6 hrs by Annexin V-FITC/PI staining based flow cytometry method (reference value: 98.51%). Type of series: functional. The conditions noted are these: read-out: Activity. A digest of the protocol:
as §2

For series [10], the system named is BT-549. In words: Induction of apoptosis in human BT-549 cells assessed as early apoptotic cells at 0.5 uM measured after 6 hrs by Annexin V-FITC/PI staining based flow cytometry method (reference value: 1.27%). Type of series: functional. Summed up: as §2
The subject of series [11] is BT-549. In words: Induction of apoptosis in human BT-549 cells assessed as late apoptotic cells at 0.5 uM measured after 6 hrs by Annexin V-FITC/PI staining based flow cytometry method (reference value: 0.11%). Type of series: functional. Summed up: as §2
Series [12] concerns BT-549. In words: Induction of apoptosis in human BT-549 cells assessed as necrotic cells at 0.5 uM measured after 6 hrs by Annexin V-FITC/PI staining based flow cytometry method (reference value: 0.11%). Type of series: functional. A digest of the protocol:
as §2

Series [13] deals with HCT-116. Nature of the series: Induction of apoptosis in human HCT-116 cells assessed as viable cells at 0.5 uM measured after 6 hrs by Annexin V-FITC/PI staining based flow cytometry method (reference value: 98.18%). Type of series: functional. The settings on record: read-out: Activity. A digest of the protocol: as §2
Series [14] concerns HCT-116. In words: Induction of apoptosis in human HCT-116 cells assessed as early apoptotic cells at 0.5 uM measured after 6 hrs by Annexin V-FITC/PI staining based flow cytometry method (reference value: 1.39%). Type of series: functional. A digest of the protocol:
as §2

In series [15] the test system is HCT-116. Nature of the series: Induction of apoptosis in human HCT-116 cells assessed as late apoptotic cells at 0.5 uM measured after 6 hrs by Annexin V-FITC/PI staining based flow cytometry method (reference value: 0.06%). Type of series: functional. A digest of the protocol:
as §2

The test system of series [16] is HCT-116. In words: Induction of apoptosis in human HCT-116 cells assessed as necrotic cells at 0.5 uM measured after 6 hrs by Annexin V-FITC/PI staining based flow cytometry method (reference value: 0.37%). Type of series: functional. A digest of the protocol: as §2
Series [17] relates to SW-620. In words: Induction of apoptosis in human SW-620 cells assessed as early apoptotic cells at 0.5 uM measured after 6 hrs by Annexin V-FITC/PI staining based flow cytometry method (reference value: 1.02%). Type of series: functional.
Series [18] relates to SW-620. In words: Induction of apoptosis in human SW-620 cells assessed as late apoptotic cells at 0.5 uM measured after 6 hrs by Annexin V-FITC/PI staining based flow cytometry method (reference value: 0.05%). Type of series: functional. Summed up:
as §2

The subject of series [19] is SW-620. In words: Induction of apoptosis in human SW-620 cells assessed as necrotic cells at 0.5 uM measured after 6 hrs by Annexin V-FITC/PI staining based flow cytometry method (reference value: 0.26%). Type of series: functional. Summed up:
as §2

Series [20] deals with T1, Nuclear receptor subfamily 4immunitygroup A member 1 (Homo sapiens, UniProt P22736). In words: Binding affinity to recombinant human N-terminal His-tagged Nur77-LBD (367 to 598 residues) expressed in Escherichia coli BL21 DE3 by flourescence quenching assay. Summed up: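 Human Nur77-LBD (367–598), N-terminal His tag, pET15b in E. coli BL21 DE3, Ni resin purified. Nur77-LBD at 1 µM in PBS in a quartz cell, titrated with compound over 0.01–1 µM at 25 °C. Excitation 280 nm, emission scanned 300–500 nm; peak intensity at 330 nm versus compound concentration fitted to a reported formula for Kd.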
T1 sequence (P22736 whole entry, the tested form may be a part): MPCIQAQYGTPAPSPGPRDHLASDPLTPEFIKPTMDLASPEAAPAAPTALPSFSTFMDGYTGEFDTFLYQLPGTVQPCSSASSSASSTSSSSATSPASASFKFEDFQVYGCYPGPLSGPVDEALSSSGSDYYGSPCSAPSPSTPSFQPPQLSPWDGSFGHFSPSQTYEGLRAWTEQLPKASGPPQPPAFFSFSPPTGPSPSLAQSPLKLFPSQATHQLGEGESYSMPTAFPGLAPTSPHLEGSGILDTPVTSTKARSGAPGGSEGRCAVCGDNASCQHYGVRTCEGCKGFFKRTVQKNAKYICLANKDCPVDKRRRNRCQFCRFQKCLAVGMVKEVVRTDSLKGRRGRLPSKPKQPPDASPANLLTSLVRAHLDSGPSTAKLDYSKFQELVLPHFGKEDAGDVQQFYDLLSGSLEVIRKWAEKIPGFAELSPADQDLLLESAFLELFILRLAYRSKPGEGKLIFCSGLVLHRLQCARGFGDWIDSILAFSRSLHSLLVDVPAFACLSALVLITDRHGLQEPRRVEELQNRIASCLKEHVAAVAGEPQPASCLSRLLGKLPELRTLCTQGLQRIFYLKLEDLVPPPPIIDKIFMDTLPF

Series [21] has as its target T1, Nuclear receptor subfamily 4immunitygroup A member 1. Nature of the series: Binding affinity to recombinant human N-terminal His-tagged Nur77-LBD (367 to 598 residues) expressed in Escherichia coli BL21 DE3 by surface plasmon resonance assay. A digest of the protocol: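 His-tagged human Nur77-LBD (367–598) from E. coli BL21 DE3, diluted to 0.05 mg/mL in 10 mM NaAc pH 5.0 and amine-coupled to a CM5 chip (~9000 RU). Compounds at 0.01–5 µM in PBS with 0.4% DMSO, 25 °C, 30 µL/min; 150 s association, 420 s dissociation, regeneration with 10 mM glycine-HCl pH 2.5. Reference- and blank-subtracted; Kd from global 1:1 kinetic fit.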
(In SPR one partner is held on a chip, and binding of the other changes the refractive index at the surface.)

Series [22] can be described thus: Cmax in male/female Sprague-Dawley rat at 5 mg/kg, po measured for 36 hrs by LC-MS/MS analysis. Type of series: ADME, organism-based. Details: route oral, time 36 hrs, dose 5 mg/kg. The settings on record: both, in vivo.
The nature of series [23]: Half life in male/female Sprague-Dawley rat at 0.5 mg/kg, iv measured for 36 hrs by LC-MS/MS analysis. The settings on record: both, in vivo. Type of series: ADME, organism-based.

The structures appear in SMILES notation.

The term IC50 denotes the point on the concentration scale where inhibition reaches its midpoint. For orientation: Kd means the equilibrium constant for the complex coming apart. `CS(=O)(=O)[O-].FC(F)(F)c1ccc([C+](c2c[nH]c3ccccc23)c2c[nH]c3ccccc23)cc1`: the IC50 in the series with MDA-MB-231 [1] is 220 nM; in the series with BT-549 [2] it was 170 nM; in the series on MCF-10A, 4290 nM; in the series on HCT-116 [3], 270 nM; in the series on SW-620 [4] it was 180 nM; in the series with NCM460, 6840 nM. Also, the viability at 0.5 µM worked out at 85.7% in the series with MDA-MB-231 [5], 74% in the series on BT-549 [9] and 81.6% in the series on HCT-116 [13]. In addition, the Activity with MDA-MB-231 [6] is reported as 12.18%; in the series on MDA-MB-231 [7] it was 0.65%; with MDA-MB-231 [8], 1.47%; in the series on BT-549 [10] it was 20.65%; with BT-549 [11] it was 4.21%; with BT-549 [12] it was 1.17%. Further, the Activity was found to be 11.05% with HCT-116 [14]; 3.58% in the series on HCT-116 [15]; 3.81% in the series on HCT-116 [16]; 12.97% in the series with SW-620 [17]; 15.18% with SW-620 [18]; 1.47% in the series on SW-620 [19]. Besides, the dissociation constant (Kd) in series [20] came out at 217 nM; in series [21], 110 nM.

Usually Cmax stands for the maximum level reached in the sampled fluid or tissue. As usually defined, the half-life is the time needed for the level to fall by half in the phase considered. In the case of `CS(=O)(=O)[O-].Cn1cc([C+](c2ccc(C(F)(F)F)cc2)c2c[nH]c3ccccc23)c2ccccc21`, the IC50 came out at 60 nM with MDA-MB-231 [1]; 40 nM in the series with BT-549 [2]; 2190 nM in the series with MCF-10A; 90 nM in the series with HCT-116 [3]; 100 nM with SW-620 [4]; 4630 nM with NCM460. Besides, the viability at 0.5 µM in the series on MDA-MB-231 [5] turned out to be 33.7%; with BT-549 [9], 14.4%; with HCT-116 [13], 33.3%. The Activity in the series on MDA-MB-231 [6] is 62.49%; in the series on MDA-MB-231 [7], 3.04%; in the series on MDA-MB-231 [8] it was 0.74%; with BT-549 [10] it was 73.75%; in the series on BT-549 [11], 10.97%; with BT-549 [12], 0.88%. Further, the Activity was 44.48% in the series on HCT-116 [14]; 19.94% with HCT-116 [15]; 2.3% in the series on HCT-116 [16]; 29.59% with SW-620 [17]; 62.95% in the series with SW-620 [18]; 0.38% in the series with SW-620 [19]. In addition, the dissociation constant Kd in series [20] worked out at 66 nM; in series [21] it was 33 nM. The molecule also gave a Cmax in series [22] of 57.9 ng/mL. The half-life in series [23] is 2.66 h.

Source of the values: ChEMBL document CHEMBL4819003, “Optimization of novel oxidative DIMs as Nur77 modulators of the Nur77-Bcl-2 apoptotic pathway” (Eur J Med Chem, 2021).
